Measurements published in ChEMBL document CHEMBL4334446, “Evaluating the effects of fluorine on biological properties and metabolic stability of some antitubulin 3-substituted 7-phenyl-pyrroloquinolinones” (Eur J Med Chem, 2019).

Tested on: B16-BL6
Test: Antitumour activity against mouse B16-BL6 cells allografted in C57BL/6 mouse assessed as reduction in tumor mass at 30 mg/kg, ip administrated every other day relative to control
Format: functional
Procedure, shortened: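 Six-week-old male C57BL/6 mice received BL6-B16 murine melanoma cells subcutaneously in the dorsolateral flank, suspended in PBS. Once tumors reached about 100 mm³, the mice were randomised and dosed intraperitoneally every other day, with the drug dissolved in DMSO; controls received DMSO vehicle. Tumors were measured in two dimensions, V=(D x d²)/2, and weighed at the end. Five mice per group; mean ± SEM.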

## COc1ccc(/C=C\c2cc(OC)c(OC)c(OC)c2)cc1OP(=O)(O)O [FOSBRETABULIN DISODIUM]
  inhibition in vivo at 30 mg/kg: 31.3%
